Test results from ChEMBL document CHEMBL3865784 (Eur J Med Chem, 2016).

What was measured:
[1] = Cytotoxicity against human HCT116 cells expressing NQO1 assessed as reduction in cell viability after 72 hrs by MTT assay; assay type: functional, cell-based; details: HCT-116, 72 h
Outline: (§1)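 Cancer lines from NCI, grown in RPMI 1640 with 10% FBS, 2 mM L-glutamine, penicillin/streptomycin, 37 °C, 5% CO2; seeded 0.1 × 10^6 cells/well (HL-60) or 0.7 × 10^5 cells/well (solid tumours). Compounds in DMSO, final 0.1% v/v; DMSO vehicle as negative control.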

[2] = Cytotoxicity against human SF295 cells overexpressing NQO1 assessed as reduction in cell viability after 72 hrs by MTT assay; assay type: functional, cell-based; details: SF-295, 72 h
[3] = Cytotoxicity against human MDA-MB-435 cells overexpressing NQO1 assessed as reduction in cell viability after 72 hrs by MTT assay; assay type: functional, cell-based; details: MDA-MB-435, 72 h; outline: as §1
[4] = Cytotoxicity against NQO1-deficient human PBMC assessed as reduction in cell viability after 72 hrs by MTT assay; assay type: toxicity, cell-based; details: for IC50: pbmc
[5] = Cytotoxicity against NQO1-deficient human HL60 cells assessed as reduction in cell viability after 72 hrs by MTT assay; assay type: functional, cell-based; details: HL-60, 72 h; outline: as §1
[6] = Cytotoxicity against human PC3 cells overexpressing NQO1 assessed as reduction in cell viability after 72 hrs by MTT assay; assay type: functional, cell-based; details: PC-3, 72 h
[7] = Cytotoxicity against human OVCAR8 cells overexpressing NQO1 assessed as reduction in cell viability after 72 hrs by MTT assay; assay type: functional, cell-based; details: OVCAR-8, 72 h; outline: as §1
[8] = Cytotoxicity against NQO1-deficient chinese hamster V79 cells assessed as reduction in cell viability after 72 hrs by MTT assay; assay type: toxicity, cell-based, Cricetulus griseus; details: v79
Mus musculus = organism: Mus musculus; assay: Cytotoxicity against NQO1-deficient mouse L929 cells assessed as reduction in cell viability after 72 hrs by MTT assay; assay type: toxicity, cell-based; details: l929
HL-60 [9] = assay: Selectivity index, ratio of IC50 for NQO1-deficient human PBMC to IC50 for NQO1-deficient human HL60 cells
Outline: (§2)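 Selectivity index is IC50 in the normal cells divided by IC50 in the cancer line. Normal cells: V79 and L929 in DMEM, PBMC in RPMI with phytohaemagglutinin. Cancer lines in RPMI with 10% FBS, seeded at 0.1 × 10^6 (HL-60) or 0.7 × 10^5 cells/well (solid tumors). Absorbance 550 nm; nonlinear regression.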

HL-60 [10] = assay: Selectivity index, ratio of IC50 for NQO1-deficient chinese hamster V79 cells to IC50 for NQO1-deficient human HL60 cells; assay type: functional; outline: as §2
L929 [11] = assay: Selectivity index, ratio of IC50 for NQO1-deficient mouse L929 cells to IC50 for NQO1-deficient human HL60 cells; assay type: functional; outline: as §2
HCT-116 [12] = assay: Selectivity index, ratio of IC50 for NQO1-deficient chinese hamster V79 cells to IC50 for human HCT116 cells expressing NQO1
Outline: as §2, with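 “line. All IC50s come from 72 h MTT assays.” for “line.”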

HCT-116 [13] = assay: Selectivity index, ratio of IC50 for NQO1-deficient mouse L929 cells to IC50 for human HCT116 cells expressing NQO1
Outline: as §2, with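 “line. All IC50s come from 72 h MTT assays.” for “line.”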

SF-295 [14] = assay: Selectivity index, ratio of IC50 for NQO1-deficient chinese hamster V79 cells to IC50 for human SF295 cells overexpressing NQO1; outline: as §2
L929 [15] = assay: Selectivity index, ratio of IC50 for NQO1-deficient mouse L929 cells to IC50 for human SF295 cells overexpressing NQO1; outline: as §2
[16] = Selectivity index, ratio of IC50 for NQO1-deficient human PBMC to IC50 for human MDA-MB-435 cells overexpressing NQO1; outline: as §2
V79 [17] = assay: Selectivity index, ratio of IC50 for NQO1-deficient chinese hamster V79 cells to IC50 for human MDA-MB-435 cells overexpressing NQO1; outline: as §2
L929 [18] = assay: Selectivity index, ratio of IC50 for NQO1-deficient mouse L929 cells to IC50 for human MDA-MB-435 cells overexpressing NQO1; outline: as §2
SF-295 [19] = assay: Selectivity index, ratio of IC50 for NQO1-deficient human PBMC to IC50 for human SF295 cells overexpressing NQO1; outline: as §2
OVCAR-8 [20] = assay: Selectivity index, ratio of IC50 for NQO1-deficient human PBMC to IC50 for human OVCAR8 cells overexpressing NQO1
Outline: as §2, with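 “line. All IC50s come from 72 h MTT assays.” for “line.”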

L929 [21] = assay: Selectivity index, ratio of IC50 for NQO1-deficient mouse L929 cells to IC50 for human OVCAR8 cells overexpressing NQO1; outline: as §2
PC-3 = assay: Selectivity index, ratio of IC50 for NQO1-deficient human PBMC to IC50 for human PC3 cells overexpressing NQO1; outline: as §2
V79 [22] = assay: Selectivity index, ratio of IC50 for NQO1-deficient chinese hamster V79 cells to IC50 for human PC3 cells overexpressing NQO1; outline: as §2
L929 [23] = assay: Selectivity index, ratio of IC50 for NQO1-deficient mouse L929 cells to IC50 for human PC3 cells overexpressing NQO1; outline: as §2
OVCAR-8 [24] = assay: Selectivity index, ratio of IC50 for NQO1-deficient chinese hamster V79 cells to IC50 for human OVCAR8 cells overexpressing NQO1
Outline: as §2, with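 “line. All IC50s come from 72 h MTT assays.” for “line.”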

Compound	IC50 [1] [nM]	IC50 [2] [nM]	IC50 [3] [nM]	IC50 [4] [µM]	IC50 [5] [nM]	IC50 [6] [nM]	IC50 [7] [nM]	IC50 [8] [µM]	IC50 (Mus musculus) [µM]	Ratio IC50 (HL-60 [10])	Ratio IC50 (L929 [11])	Ratio IC50 (L929 [15])	also measured
CC1(C)CCC2=C(O1)c1ccccc1C(=O)C2=O [LAPACHONE]	870	950	250	> 20.6	–	–	–	–	–	–	–	–	–
O=C1C2=C(C(=O)c3ccccc31)[C@H](c1cccc3ccccc13)[C@@H](n1cc(C[Se]c3ccccc3)nn1)CO2	> 8670	> 8670	> 8670	> 8.67	> 8670	> 8670	> 8670	> 8.67	> 8.67	–	–	–	–
[N-]=[N+]=NC1=CC(=O)c2ccccc2C1=O	4270	3410	2360	8.64	–	2160	3510	5.77	5.17	–	–	–	–
CC1(C)CC(n2cc(C[Se]c3ccccc3)nn2)C2=C(O1)C(=O)c1ccccc1C2=O (centres undefined)	2240	4200	–	4.45	5460	3890	2550	–	–	–	–	–	–
O=C1C(Br)=C(NCc2cn(C[Se]c3ccccc3)nn2)C(=O)c2ccccc21	1670	1610	1430	3.86	1110	2290	–	3.03	3.3	2.7	2.9	2	Ratio IC50 (HL-60 [9]): 3.4; Ratio IC50 (HCT-116 [12]): 1.8; Ratio IC50 (HCT-116 [13]): 1.9; Ratio IC50 (SF-295 [14]): 1.8; Ratio IC50 [16]: 2.6; Ratio IC50 (V79 [17]): 2.1; Ratio IC50 (L929 [18]): 2.3
CC1(C)CC(N=[N+]=[N-])C2=C(O1)C(=O)c1ccccc1C2=O (centres undefined)	2960	–	2720	6.11	1660	2150	1480	3.67	4.13	2.2	2.4	2	Ratio IC50 (HL-60 [9]): 3.6; Ratio IC50 (SF-295 [19]): 2.9; Ratio IC50 (SF-295 [14]): 1.7; Ratio IC50 (OVCAR-8 [20]): 4.1; Ratio IC50 (L929 [21]): 2.7
C#Cc1cccc(NC2C3=C(OC2(C)C)C(=O)c2ccccc2C3=O)c1 (centres undefined)	4600	> 14600	3930	6.46	2590	5150	7130	6.06	–	–	–	–	–
CC1(C)OC2=C(C(=O)c3ccccc3C2=O)C1n1cc(C[Se]c2ccccc2)nn1 (centres undefined)	2540	2650	2150	3.23	1590	2950	2800	4.03	3.77	–	–	–	–
CC1(C)OC2=C(C(=O)c3ccccc3C2=O)C1N=[N+]=[N-] (centres undefined)	3300	3040	2520	3.16	2230	4090	3530	–	3.68	–	–	–	–
O=C1C2=C(C(=O)c3ccccc31)[C@H](c1ccccc1)[C@@H](n1cc(C[Se]c3ccccc3)nn1)CO2	7220	5580	6820	–	8260	7790	–	6.74	7.16	–	–	–	–
O=C1C=C(n2cc(C[Se]c3ccccc3)nn2)C(=O)c2ccccc21	> 12700	> 12700	> 12700	> 12.7	> 12700	> 12700	> 12700	> 12.7	> 12.7	–	–	–	–
C#Cc1cccc(NC2CC(C)(C)OC3=C2C(=O)c2ccccc2C3=O)c1 (centres undefined)	> 14000	> 14000	> 14000	> 14	> 14000	> 14000	> 14000	> 14	> 14	–	–	–	–
CC1(C)OC2=C(C(=O)C(=O)c3ccccc32)[C@@H](n2cc(C[Se]c3ccccc3)nn2)[C@@H]1Br	1110	1520	1310	–	1220	1900	920	2.17	1.74	1.7	1.4	1.1	Ratio IC50 (HL-60 [9]): 1.5; Ratio IC50 (HCT-116 [12]): 1.9; Ratio IC50 (HCT-116 [13]): 1.5; Ratio IC50 (PC-3): 0.9; Ratio IC50 (V79 [22]): 1.1; Ratio IC50 (L929 [23]): 0.9; Ratio IC50 (SF-295 [19]): 1.2; Ratio IC50 (V79 [17]): 1.6; Ratio IC50 (L929 [18]): 1.3; Ratio IC50 (OVCAR-8 [20]): 2; Ratio IC50 (OVCAR-8 [24]): 2.3; Ratio IC50 (L929 [21]): 1.8
CC1(C)OC2=C(C(=O)C(=O)c3ccccc32)C(N=[N+]=[N-])[C@@H]1Br (some centres undefined)	2480	–	1540	–	–	1680	2240	2.4	2.04	1.6	1.4	1	IC50 at 72 h ([4]; human): 3.58 µM; Ratio IC50 (HL-60 [9]): 2.5; Ratio IC50 (PC-3): 2.1; Ratio IC50 (V79 [22]): 1.4; Ratio IC50 (L929 [23]): 1.2; Ratio IC50 (SF-295 [19]): 1.8; Ratio IC50 [16]: 2.3; Ratio IC50 (V79 [17]): 1.5; Ratio IC50 (L929 [18]): 1.3
CC1(C)CC(Nc2cccc(-c3cn(C[Se]c4ccccc4)nn3)c2)C2=C(O1)C(=O)c1ccccc1C2=O (centres undefined)	4900	1880	1490	4.16	2000	2600	3090	3.65	3.3	1.8	1.6	1.7	Ratio IC50 (HL-60 [9]): 2; Ratio IC50 (SF-295 [14]): 1.9; Ratio IC50 [16]: 2.8; Ratio IC50 (V79 [17]): 2.4; Ratio IC50 (L929 [18]): 2.2
O=C1C(Cl)=C(NCc2cn(C[Se]c3ccccc3)nn2)C(=O)c2ccccc21	3250	2930	2010	6.34	–	2250	2580	2.51	3.43	–	–	–	–
CC1(C)OC2=C(C(=O)C(=O)c3ccccc32)C1N=[N+]=[N-] (centres undefined)	890	–	–	–	–	1740	1340	3.27	2.67	–	–	–	–
O=C1C2=C(OC(Cn3cc(C[Se]c4ccccc4)nn3)C2)C(=O)c2ccccc21 (centres undefined)	2420	980	620	2.8	820	1400	910	2.02	2.15	2.4	2.6	2.1	Ratio IC50 (PC-3): 2; Ratio IC50 (V79 [22]): 1.4; Ratio IC50 (L929 [23]): 1.5; Ratio IC50 (SF-295 [19]): 2.8; Ratio IC50 [16]: 4.5; Ratio IC50 (V79 [17]): 3.2; Ratio IC50 (L929 [18]): 3.4; Ratio IC50 (OVCAR-8 [20]): 3; Ratio IC50 (OVCAR-8 [24]): 2.2; Ratio IC50 (L929 [21]): 2.3
